Experimental findings from ChEMBL document CHEMBL2417527, “Prenylated and geranylated flavonoids increase production of reactive oxygen species in mouse macrophages but inhibit the inflammatory response” (J Nat Prod, 2013) are described below.

Active and inactive are the calls of the source. No cut-off for these calls is given here. Some results are limits rather than exact numbers.

Test [1] is described as follows: Antioxidant activity assessed as hydrogen peroxide radical scavenging activity by chemiluminescence method. In kind it is functional. In a few lines: (§1)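 Lucigenin chemiluminescence was used. Each reaction contained 50 mM Tris-HCl (pH 7.4), compound in DMSO at 125–1000 μM, 800 μM lucigenin and 1% (v/v) H2O2. Luminescence was read at 37 °C immediately after mixing. Five independent experiments were run, each in triplicate.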

Test [2] concerns J774.A1. In words: Induction of ROS production in mouse J774A1 cells at 1.25 uM after 30 mins by flow cytometry relative to control. In kind it is functional. Summed up:
(§2)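 Cells were grown to 80–90% confluence and switched to serum-free DMEM. They were loaded with 10 μM DCFH2-DA for 1 h, and compound (0.25 or 1.25 μM, 0.1% DMSO) was added for the final 30 min. Cells were washed, scraped off in PBS/lidocaine, and DCF was measured by flow cytometry (ex 488/em 525 nm). Results were compared with vehicle-treated cells; mean ± SE of four experiments.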
Background: Flow cytometry measures light scatter and fluorescence of single cells or particles in a stream.

For test [3], the system named is J774.A1. The test can be described thus: Reduction of LPS-induced COX2 expression in mouse J774A1 cells at 1.25 uM pretreated 1 hr before LPS challenge measured after 24 hrs. In kind it is functional, cell-based. Summed up: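 Macrophages were pretreated with 1.25 μM compound for 1 h, then stimulated with 1 μg/mL LPS for 24 h. Lysates (40 μg protein) were run on 12% gels and blotted to PVDF. COX-2 was detected with antibody at 1:500 and normalized to β-actin by densitometry. Four independent experiments.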

Test [4] relates to J774.A1. The test can be described thus: Induction of ROS production in LPS-stimulated mouse J774A1 cells at 0.25 to 1.25 uM after 24 hrs by flow cytometry. In kind it is functional, cell-based. Summed up: (§3)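 Macrophages in serum-free DMEM were pretreated with compound (0.25 or 1.25 μM) for 1 h. E. coli 0111:B4 LPS (1 μg/mL) was then added for 24 h, with DCFH2-DA added 30 min before the end. DCF fluorescence was measured by flow cytometry (ex 488/em 525 nm). Results were compared with cells given vehicle plus LPS.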

Test [5] can be described thus: Antioxidant activity assessed as NADH/phenazine methosulfate generated superoxide anion scavenging after 2 mins by NBT reduction assay. Format: functional. Summed up:
(§4)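 Superoxide was generated by NADH/PMS. Final concentrations were 19 mM phosphate buffer (pH 7.4), compound in DMSO at 12.5–1000 μM, 166 μM NADH, 43.3 μM NBT and 2.7 μM PMS. NBT reduction to diformazan was read as absorbance at 560 nm after 2 min of mixing at room temperature. Five independent experiments were run, each in triplicate.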

Test [6] deals with J774.A1. In words: Induction of ROS production in mouse J774A1 cells at 1.25 uM after 24 hrs by flow cytometry relative to control.
A short description of test [7]: Antioxidant activity assessed as hypochlorous acid scavenging activity by fluorescence assay. Format: functional. Summed up:
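Oxidation of dihydrorhodamine 123 to rhodamine was followed. Final concentrations were 100 mM phosphate buffer (pH 7.4), compound in methanol at 0.625–100 μM, 5 μM DHR and 5 μM HClO. Fluorescence (ex 485, em 528 nm) was read at 37 °C immediately after mixing. Five independent experiments were run, each in triplicate.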

Test [8] has as its system J774.A1. In words: Induction of ROS production in LPS-stimulated mouse J774A1 cells at 1.25 uM after 30 mins by flow cytometry relative to control. In kind it is functional.
Test [9] deals with J774.A1. In words: Induction of ROS production in mouse J774A1 cells at 0.25 uM after 30 mins by flow cytometry relative to control. Format: functional. In a few lines: as §2
For test [10], the system named is J774.A1. The test can be described thus: Induction of ROS production in mouse J774A1 cells at 0.25 to 1.25 uM after 30 mins by flow cytometry relative to control. In kind it is functional. In a few lines: as §2
Test [11] relates to J774.A1. The test can be described thus: Effect on ROS production in LPS-stimulated mouse J774A1 cells at 0.25 to 1.25 uM after 30 mins by flow cytometry. Format: functional, cell-based.
Test [12] is described as follows: Antioxidant activity assessed as hydrogen peroxide radical scavenging activity at 1 mM by chemiluminescence method. In kind it is functional. In a few lines:
as §1

A short description of test [13]: Antioxidant activity assessed as NADH/phenazine methosulfate generated superoxide anion scavenging at 1 mM after 2 mins by NBT reduction assay. In kind it is functional. In a few lines: as §4
Test [14] relates to J774.A1. The test can be described thus: Reduction of ROS production in LPS-stimulated mouse J774A1 cells at 0.25 to 1.25 uM after 30 mins by flow cytometry. In kind it is functional, cell-based.
In test [15] the test system is J774.A1. The test can be described thus: Reduction of ROS production in LPS-stimulated mouse J774A1 cells at 0.25 to 1.25 uM after 24 hrs by flow cytometry. In kind it is functional, cell-based. In a few lines:
as §3

As to `CC(C)=CCc1c(-c2ccc(O)cc2O)oc2cc3c(c(O)c2c1=O)C=CC(C)(C)O3` [CUDRAFLAVONE B], the concentration for half-maximal inhibition (IC50) is 641 µM in [1], 219 µM in test [5] and 1.8 µM in test [7]. The “fold change (FC)” value was found to be 3.12 in the test with J774.A1 [2], 2 in the test with J774.A1 [6], 1.71 in the test on J774.A1 [8] and 2.13 in the test on J774.A1 [9]. Also, in the test with J774.A1 [3], the outcome was inactive. In the test on J774.A1 [4], the outcome was Active.
`CC(C)=CCC/C(C)=C/Cc1c(O)cc2c(c1O)C(=O)C[C@@H](c1ccc(O)c(O)c1)O2` [NYMPHAEOL A]: the half-inhibitory concentration (IC50) in test [1] was found to be 554 µM; in test [5], 41.2 µM; in test [7], 2.3 µM. Besides, the result in the test on J774.A1 [3] was Active. The “fold change (FC)” value in the test on J774.A1 [10] stood at 0.95; in the test with J774.A1 [6], 0.79. For the same compound, the result in the test with J774.A1 [11] was inactive.
Regarding `CC(C)=CCc1c2c(c3occ(-c4ccc(O)cc4)c(=O)c3c1O)C=CC(C)(C)O2` [OSAJIN], the values for the half-maximal inhibitory concentration (IC50) in [1], in test [5] and in [7] were above 1000 µM, above 1000 µM and 31 µM, respectively. Moreover, the Activity is 17% in [12] and 39% in [13]. Besides, in the test on J774.A1 [4], the outcome was Active. The “fold change (FC)” value stood at 0.95 in the test on J774.A1 [10] and 1.59 with J774.A1 [8].
Regarding `CC(C)=CCc1c2c(c3occ(-c4ccc(O)c(O)c4)c(=O)c3c1O)C=CC(C)(C)O2` [POMIFERIN], the IC50 is 899 µM in test [1], 73.3 µM in test [5] and 9.1 µM in test [7]. For the same compound, the “fold change (FC)” value in the test with J774.A1 [10] is 0.95. For the same compound, the result in the test with J774.A1 [14] and in the test with J774.A1 [15] was Active.

The term IC50 denotes the concentration at which inhibition is half-maximal.
